Published values from different studies.
Compare with care: the assays were run in different laboratories.
Target: Mitogen-activated protein kinase 1 (MAPK1, Homo sapiens, UniProt P28482)

| Compound | read-out | mode | technique | concentration | endpoint | result |
| --- | --- | --- | --- | --- | --- | --- |
| COc1ccc2oc(-c3ccc4nc(N)oc4c3)c/c(=N\c3ccccc3NC(=O)CCN)c2c1 | binding |  |  | 1 µM | remaining binding | 97% |
| COc1ccc2[nH]c3c4[nH]c5ccc(OC)cc5c4c4c(c3c2c1)C(=O)NC4=O | binding |  |  | 1 µM | remaining binding | 76% |
| C#Cc1cc(-c2cc(Nc3nc(N[C@@H](C)c4ccc(F)cn4)ncc3Cl)n[nH]2)ccc1C=O | enzyme activity | inhibitor |  | 0.2 µM | inhibition | 10.4% |
| Cc1cc(O)c(-c2ccc([C@@H](C)CN(C)C)cc2)c2c1[nH]c(=O)c1sccc12 | enzyme activity | inhibitor |  | 0.1 µM | inhibition | 6.8% |
| CCCCC(=O)Nc1ccc(-c2ccc3ncn(CCC)c(=O)c3c2)cn1 | binding |  | competition with immobilised ligand | 0.5 µM | remaining binding | 89% |
| C=CC(=O)N1CCC([C@@H]2CCNc3c(C(N)=O)c(-c4ccc(Oc5ccccc5)cc4)nn32)CC1 | enzyme activity | inhibitor |  | 1 µM | inhibition | 10% |
| C[C@H]1CC[C@H](n2c3cnccc3c3cnc(Nc4ccc5c(n4)CCN(C(=O)CO)C5)nc32)CC1 | cell-free assay |  |  | 1 µM | remaining signal | 100% |
| CC#CC(=O)N1CCC[C@H]1c1nc(-c2ccc(C(=O)Nc3ccccn3)cc2)c2c(N)nccn12 | enzyme activity | inhibitor |  | 1 µM | inhibition | 3% |
| O=C1C=C(Nc2ccc(OCc3cn(Cc4ccccc4)nn3)cc2)C(=O)c2ccccc21 | enzyme activity | inhibitor | radiometric | 10 µM | inhibition | 18% |
